Key:
[1] = target: T1, Serine/threonine-protein kinase mTOR (Homo sapiens, UniProt P42345); assay: Inhibition of recombinant human GST-tagged mTOR catalytic domain (1360 to 2549 residues) expressed in baculovirus expression system using GFP-4E-BP1 as substrate preincubated for 15 mins followed by substrate addition and measured after 60 mins by TR-FRET assay
Method in brief: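 Recombinant mTOR (FRAP1) was preincubated 15 min with serially diluted compound (10 µM–0.0005 µM, DMSO) in kinase buffer, 10 µL reaction. GFP-4E-BP1 (400 nM final) and ATP (8 µM final) were added and the reaction ran 1 h at RT. Quench buffer with Tb-anti-p4E-BP1 (pThr46) was added for 1 h at RT. TR-FRET 520/486 nm ratio was fitted by four-parameter sigmoidal regression.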

[2] = Toxicity in Swiss mouse assessed as discoloration of kidney at 30 mg/kg, po administered twice daily via gavage for 5 days and measured post last dose; assay type: organism-based; conditions: in vivo, 120 h, time 5 day
Method in brief: (§1)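 Female Swiss mice (3 treated, 2 controls) were gavaged twice daily for 5 days, with compound in 0.5% CMC and Tween 80. After the last dosing the animals were sacrificed. Liver, kidney, lung, uterus and brain were excised and inspected visually for morphology and color change.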

[3] = target: RAC-gamma serine/threonine-protein kinase (Homo sapiens) (UniProt Q9Y243); assay: Inhibition of human AKT3 at 1 uM using fluorescently labeled peptide substrate measured after 3 hrs by microfluidic mobility shift assay relative to control
Method in brief: (§2)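 Single-concentration screen at 1 µM in duplicate, 1% final DMSO. Kinase (typically 1 nM), fluorescently labeled peptide substrate (typically 1 µM), ATP at Km and Mg²⁺ incubated about 3 h at 25 °C, then EDTA-quenched. Substrate and phosphorylated product separated by microfluidic electrophoresis and quantified by fluorescence.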

[4] = Cmax in Swiss mouse at 10 mg/kg, po via gavage by LC-MS/MS analysis; assay type: ADME, organism-based; design: route oral, dose 10 mg/kg; conditions: in vivo
Method in brief: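 Female Swiss mice (n=3/group), fasted overnight, given single oral gavage dose in 0.5% CMC/0.5% Tween 80 (10 mL/kg) at 1, 3 or 10 mg/kg. Serial blood sampling at 0.16–8 h into heparinized tubes. Plasma extracted with acetonitrile containing verapamil internal standard and quantified by LC-MS/MS. Cmax, Tmax, AUC and t1/2 derived from the concentration–time profile.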

[5] = Toxicity in Swiss mouse assessed as discoloration of liver at 30 mg/kg, po administered twice daily via gavage for 5 days and measured post last dose; assay type: organism-based; conditions: in vivo, 120 h, time 5 day; method in brief: as §1
[6] = Metabolic stability in dog liver microsomes assessed as parent compound remaining at 10 uM remaining after 120 mins in presence of NADPH by HPLC analysis; assay type: ADME, Canis lupus familiaris, Microsome; conditions: read-out: Stabilty
Method in brief: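 Compound at 10 µM was incubated with 0.5 mg/mL liver microsomes and 1 mM NADPH (final). Samples were taken at 0, 15, 30, 60 and 120 min and stopped with acetonitrile, then centrifuged and the supernatant analysed by HPLC. Percent parent remaining was set relative to the 0 min peak area (100%).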

[7] = target: T1, Serine/threonine-protein kinase mTOR; assay: Inhibition of human mTOR at 1 uM using fluorescently labeled peptide substrate measured after 3 hrs by microfluidic mobility shift assay relative to control
Method in brief: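 Single-concentration screen at 1 µM in duplicate wells, in a 23-kinase panel using microfluidic mobility shift. Compound was diluted from a 100x DMSO stock, with 1% DMSO final. Kinase (typically 1 nM), fluorescent peptide substrate (typically 1 µM), ATP at 1x Km and Mg2+ were incubated typically 3 h at 25 °C, then quenched with EDTA. Substrate and phospho-product were separated electrophoretically and quantified by fluorescence.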

[8] = Drug level in Swiss mouse uterus at 30 mg/kg, po administered twice daily via gavage for 5 days and measured post last dose by LC-MS/MS analysis; assay type: ADME, organism-based; conditions: time 5 day, read-out: Drug uptake
Method in brief: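 Female Swiss mice (n=3) given 30 mg/kg in 0.5% CMC/Tween 80 by oral gavage twice daily for 5 days, with two vehicle controls. After sacrifice, liver, kidney, lung, uterus and brain were collected, homogenized in water and solvent-extracted. Drug concentration (ng/g) measured by LC-MS/MS.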

[9] = Toxicity in Swiss mouse assessed as body weight loss at 10 mg/kg, po administered twice daily via gavage for 5 days and measuring daily during compound dosing; assay type: organism-based; conditions: in vivo, 120 h, time 5 day
Method in brief: (§3)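 Female Swiss mice (3 treated, 2 vehicle controls) received oral gavage twice daily for 5 days, with compound formulated in 0.5% CMC and Tween 80. Body weight, body temperature, body coat, feed intake, eyes, feces and general activity were observed daily.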

PC-3 = assay: Antiproliferative activity against human PC-3 cells after 48 hrs by MTT assay; assay type: functional, cell-based; conditions: PC-3, 48 h
Method in brief: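 PC3 cells grown in RPMI 1640 with 10% FBS and 1% penicillin/streptomycin at 37 °C, 5% CO2, seeded at 10000 cells/well. Treated 48 h across 20 µM–0.001 µM. MTT (5 mg/mL in PBS) added for 4 h, then DMSO solubilization and absorbance at 550 nm. Four-parameter nonlinear fit of % inhibition.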

[10] = target: Voltage-gated inwardly rectifying potassium channel KCNH2 (Homo sapiens, UniProt Q12809); assay: Inhibition of human ERG by patch-clamp assay
Voltage-gated inwardly rectifying potassium channel KCNH2, sequence (Q12809 whole entry): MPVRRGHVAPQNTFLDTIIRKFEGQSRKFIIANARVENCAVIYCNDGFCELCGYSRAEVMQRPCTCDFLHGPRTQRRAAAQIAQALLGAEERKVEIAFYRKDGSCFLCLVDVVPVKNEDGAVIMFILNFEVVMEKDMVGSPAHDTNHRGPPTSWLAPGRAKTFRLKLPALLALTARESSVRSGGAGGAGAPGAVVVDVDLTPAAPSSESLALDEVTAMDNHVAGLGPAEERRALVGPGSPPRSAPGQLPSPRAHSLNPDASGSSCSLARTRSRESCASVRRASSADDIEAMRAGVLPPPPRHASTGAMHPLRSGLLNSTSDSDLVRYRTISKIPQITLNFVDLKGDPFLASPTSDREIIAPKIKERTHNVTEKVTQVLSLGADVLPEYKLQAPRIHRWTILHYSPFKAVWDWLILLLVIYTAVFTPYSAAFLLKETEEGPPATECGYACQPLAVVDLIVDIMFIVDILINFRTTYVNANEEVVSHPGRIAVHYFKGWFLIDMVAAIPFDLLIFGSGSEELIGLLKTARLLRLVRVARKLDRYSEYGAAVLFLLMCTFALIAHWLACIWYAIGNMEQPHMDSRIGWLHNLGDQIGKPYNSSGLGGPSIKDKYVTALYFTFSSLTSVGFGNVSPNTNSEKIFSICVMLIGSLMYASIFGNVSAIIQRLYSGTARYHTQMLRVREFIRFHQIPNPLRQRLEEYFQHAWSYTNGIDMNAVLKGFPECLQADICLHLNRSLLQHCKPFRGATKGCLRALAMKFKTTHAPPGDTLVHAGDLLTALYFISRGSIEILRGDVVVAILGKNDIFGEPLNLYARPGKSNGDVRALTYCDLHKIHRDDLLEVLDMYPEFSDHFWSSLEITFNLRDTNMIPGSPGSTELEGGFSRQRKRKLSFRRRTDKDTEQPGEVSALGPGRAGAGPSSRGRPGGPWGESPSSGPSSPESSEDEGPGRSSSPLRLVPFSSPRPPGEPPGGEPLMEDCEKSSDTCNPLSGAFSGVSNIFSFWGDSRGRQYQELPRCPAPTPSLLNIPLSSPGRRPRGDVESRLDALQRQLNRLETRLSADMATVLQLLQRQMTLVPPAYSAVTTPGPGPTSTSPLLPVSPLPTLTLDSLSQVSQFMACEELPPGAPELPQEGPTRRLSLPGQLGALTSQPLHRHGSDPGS

[11] = target: Inhibitor of nuclear factor kappa-B kinase subunit beta (Homo sapiens) (UniProt O14920); assay: Inhibition of human IKBKB at 1 uM using fluorescently labeled peptide substrate measured after 3 hrs by microfluidic mobility shift assay relative to control; method in brief: as §2
Inhibitor of nuclear factor kappa-B kinase subunit beta (Homo sapiens), sequence (O14920 whole entry, canonical isoform): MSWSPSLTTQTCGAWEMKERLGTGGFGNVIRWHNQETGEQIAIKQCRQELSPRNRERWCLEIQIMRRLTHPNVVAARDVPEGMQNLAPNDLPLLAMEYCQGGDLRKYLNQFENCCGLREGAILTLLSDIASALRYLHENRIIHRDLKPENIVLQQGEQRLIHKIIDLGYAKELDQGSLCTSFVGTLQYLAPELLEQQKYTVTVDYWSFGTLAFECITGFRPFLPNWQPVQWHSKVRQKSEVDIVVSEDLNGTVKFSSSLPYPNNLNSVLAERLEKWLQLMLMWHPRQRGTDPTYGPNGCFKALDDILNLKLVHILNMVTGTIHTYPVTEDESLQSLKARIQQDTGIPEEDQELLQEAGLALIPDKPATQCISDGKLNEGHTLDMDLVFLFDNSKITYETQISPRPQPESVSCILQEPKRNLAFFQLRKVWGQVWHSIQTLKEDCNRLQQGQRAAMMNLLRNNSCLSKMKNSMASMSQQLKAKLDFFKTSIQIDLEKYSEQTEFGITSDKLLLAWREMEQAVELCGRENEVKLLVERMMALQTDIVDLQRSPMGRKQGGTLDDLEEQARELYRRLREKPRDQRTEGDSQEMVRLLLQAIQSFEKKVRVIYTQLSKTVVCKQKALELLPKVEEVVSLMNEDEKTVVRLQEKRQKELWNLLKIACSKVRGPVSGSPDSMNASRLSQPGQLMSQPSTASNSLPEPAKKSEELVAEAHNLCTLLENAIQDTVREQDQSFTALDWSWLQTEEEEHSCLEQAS

Cytochrome P450 3A4 = Cytochrome P450 3A4 (Homo sapiens, UniProt P08684); assay: Inhibition of CYP3A4 in human liver microsomes using isoform-specific probe substrates preincubated for 5 mins followed by NADPH addition by LC-MS/MS analysis; assay type: ADME
Cytochrome P450 3A4, sequence (P08684 whole entry, canonical isoform): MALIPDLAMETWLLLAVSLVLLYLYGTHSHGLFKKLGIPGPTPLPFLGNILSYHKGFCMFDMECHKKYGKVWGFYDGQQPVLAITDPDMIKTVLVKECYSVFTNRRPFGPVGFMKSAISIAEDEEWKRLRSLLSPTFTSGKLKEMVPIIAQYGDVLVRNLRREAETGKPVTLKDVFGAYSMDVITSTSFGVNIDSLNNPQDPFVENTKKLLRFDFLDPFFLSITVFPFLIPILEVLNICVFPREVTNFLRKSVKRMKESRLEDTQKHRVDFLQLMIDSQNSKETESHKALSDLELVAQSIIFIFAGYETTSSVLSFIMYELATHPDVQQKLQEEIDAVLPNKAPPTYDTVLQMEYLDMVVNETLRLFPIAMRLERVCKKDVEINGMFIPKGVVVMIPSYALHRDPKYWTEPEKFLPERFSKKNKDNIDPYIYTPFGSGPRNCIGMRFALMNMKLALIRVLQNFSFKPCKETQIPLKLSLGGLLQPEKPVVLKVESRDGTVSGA
Method in brief: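 Human liver microsomes premixed with buffer and a CYP-specific FDA-recommended probe substrate, then spiked with inhibitor, in duplicate. After 5 min preincubation at 37 °C, reaction started with NADPH and run at 37 °C for a set time, then quenched. Metabolite formation quantified by HPLC/LC-MS/MS to derive the concentration giving 50% inhibition.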

[12] = Toxicity in Swiss mouse assessed as loss of appetite at 10 mg/kg, po administered twice daily via gavage for 5 days and measuring daily during compound dosing; assay type: organism-based; conditions: in vivo, 120 h, time 5 day; method in brief: as §3
[13] = target: RAC-alpha serine/threonine-protein kinase (Homo sapiens) (UniProt P31749); assay: Inhibition of human AKT1 at 1 uM using fluorescently labeled peptide substrate measured after 3 hrs by microfluidic mobility shift assay relative to control; method in brief: as §2
RAC-alpha serine/threonine-protein kinase (Homo sapiens), sequence (P31749 whole entry): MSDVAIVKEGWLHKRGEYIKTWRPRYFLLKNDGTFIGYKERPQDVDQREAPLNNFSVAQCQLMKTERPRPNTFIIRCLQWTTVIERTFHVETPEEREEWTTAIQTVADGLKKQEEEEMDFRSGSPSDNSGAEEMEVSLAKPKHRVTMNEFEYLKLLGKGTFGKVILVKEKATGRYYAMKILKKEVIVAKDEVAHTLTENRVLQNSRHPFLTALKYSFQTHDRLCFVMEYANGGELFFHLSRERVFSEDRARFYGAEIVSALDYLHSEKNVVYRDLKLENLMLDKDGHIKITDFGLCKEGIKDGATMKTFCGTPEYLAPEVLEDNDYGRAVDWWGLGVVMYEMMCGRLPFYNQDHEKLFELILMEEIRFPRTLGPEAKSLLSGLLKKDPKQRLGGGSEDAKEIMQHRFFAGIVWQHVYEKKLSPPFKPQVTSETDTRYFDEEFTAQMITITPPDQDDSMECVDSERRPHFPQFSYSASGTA

[14] = Toxicity in Swiss mouse assessed as morphological changes in brain at 30 mg/kg, po administered twice daily via gavage for 5 days and measured post last dose; assay type: organism-based; conditions: in vivo, 120 h, time 5 day; method in brief: as §1
[15] = Toxicity in Swiss mouse assessed as morphological changes in kidney at 30 mg/kg, po administered twice daily via gavage for 5 days and measured post last dose; assay type: organism-based; conditions: in vivo, 120 h, time 5 day; method in brief: as §1
[16] = Toxicity in Swiss mouse assessed as change in body coat at 10 mg/kg, po administered twice daily via gavage for 5 days and measuring daily during compound dosing; assay type: organism-based; conditions: in vivo, 120 h, time 5 day; method in brief: as §3
[17] = target: Receptor tyrosine-protein kinase erbB-2 (Homo sapiens) (UniProt P04626); assay: Inhibition of human ERBB2 at 1 uM using fluorescently labeled peptide substrate measured after 3 hrs by microfluidic mobility shift assay relative to control; method in brief: as §2
Receptor tyrosine-protein kinase erbB-2 (Homo sapiens), sequence (P04626 whole entry): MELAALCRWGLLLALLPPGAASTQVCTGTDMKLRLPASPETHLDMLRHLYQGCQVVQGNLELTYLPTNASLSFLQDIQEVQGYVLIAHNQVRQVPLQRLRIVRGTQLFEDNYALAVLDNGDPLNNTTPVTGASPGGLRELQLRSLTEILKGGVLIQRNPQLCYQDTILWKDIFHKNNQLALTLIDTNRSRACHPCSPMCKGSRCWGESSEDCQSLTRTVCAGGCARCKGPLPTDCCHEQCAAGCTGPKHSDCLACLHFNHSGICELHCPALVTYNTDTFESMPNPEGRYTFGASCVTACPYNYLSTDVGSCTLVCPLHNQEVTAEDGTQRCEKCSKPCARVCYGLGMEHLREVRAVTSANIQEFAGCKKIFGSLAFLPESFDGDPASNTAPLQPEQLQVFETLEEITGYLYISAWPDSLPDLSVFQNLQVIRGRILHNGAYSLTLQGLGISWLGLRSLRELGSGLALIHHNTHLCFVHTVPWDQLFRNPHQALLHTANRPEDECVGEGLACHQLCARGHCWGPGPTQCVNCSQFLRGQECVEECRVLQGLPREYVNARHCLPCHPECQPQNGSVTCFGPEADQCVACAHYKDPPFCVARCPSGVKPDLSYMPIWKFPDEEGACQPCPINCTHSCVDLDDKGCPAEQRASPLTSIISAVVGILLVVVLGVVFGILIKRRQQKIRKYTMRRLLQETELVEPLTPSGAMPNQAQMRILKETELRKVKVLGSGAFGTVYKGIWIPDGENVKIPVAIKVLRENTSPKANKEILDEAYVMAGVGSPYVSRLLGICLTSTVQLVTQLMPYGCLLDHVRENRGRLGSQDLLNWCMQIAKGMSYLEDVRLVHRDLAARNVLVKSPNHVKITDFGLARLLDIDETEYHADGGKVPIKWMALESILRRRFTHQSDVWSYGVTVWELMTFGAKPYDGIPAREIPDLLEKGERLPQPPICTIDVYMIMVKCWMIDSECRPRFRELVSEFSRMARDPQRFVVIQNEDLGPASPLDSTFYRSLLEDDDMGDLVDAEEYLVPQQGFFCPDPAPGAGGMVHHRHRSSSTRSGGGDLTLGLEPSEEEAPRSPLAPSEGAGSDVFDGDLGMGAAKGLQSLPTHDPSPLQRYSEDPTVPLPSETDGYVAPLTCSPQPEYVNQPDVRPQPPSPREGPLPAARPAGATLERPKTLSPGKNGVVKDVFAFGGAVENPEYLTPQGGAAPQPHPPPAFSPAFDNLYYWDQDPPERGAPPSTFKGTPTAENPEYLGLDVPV

[18] = target: Phosphatidylinositol 4-kinase beta (Homo sapiens) (UniProt Q9UBF8); assay: Inhibition of human PI4kbeta at 1 uM using fluorescently labeled peptide substrate measured after 3 hrs by microfluidic mobility shift assay relative to control; method in brief: as §2
Phosphatidylinositol 4-kinase beta (Homo sapiens), sequence (Q9UBF8 2-816 limits assumed): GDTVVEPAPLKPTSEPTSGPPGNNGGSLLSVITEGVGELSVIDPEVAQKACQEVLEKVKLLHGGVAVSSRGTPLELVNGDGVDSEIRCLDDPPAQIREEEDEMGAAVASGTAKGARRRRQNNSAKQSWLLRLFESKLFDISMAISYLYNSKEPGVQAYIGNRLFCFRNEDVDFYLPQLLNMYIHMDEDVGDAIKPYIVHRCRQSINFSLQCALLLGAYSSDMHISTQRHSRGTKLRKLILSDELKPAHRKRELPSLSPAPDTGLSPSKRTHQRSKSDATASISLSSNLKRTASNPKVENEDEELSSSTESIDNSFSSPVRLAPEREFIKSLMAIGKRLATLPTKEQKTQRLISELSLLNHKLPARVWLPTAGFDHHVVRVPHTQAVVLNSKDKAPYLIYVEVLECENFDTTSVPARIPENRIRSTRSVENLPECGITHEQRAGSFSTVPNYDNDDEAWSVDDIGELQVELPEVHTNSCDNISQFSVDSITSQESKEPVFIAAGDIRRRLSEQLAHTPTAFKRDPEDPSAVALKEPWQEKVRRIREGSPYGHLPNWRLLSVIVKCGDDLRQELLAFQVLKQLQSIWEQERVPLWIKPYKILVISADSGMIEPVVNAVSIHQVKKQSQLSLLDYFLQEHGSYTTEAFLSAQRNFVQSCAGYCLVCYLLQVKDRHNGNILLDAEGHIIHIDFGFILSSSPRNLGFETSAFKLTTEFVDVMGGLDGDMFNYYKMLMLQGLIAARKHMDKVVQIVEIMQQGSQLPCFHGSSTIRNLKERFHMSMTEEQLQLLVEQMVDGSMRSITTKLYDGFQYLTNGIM

## CN(C)C(=O)c1ccc(Oc2nc(-c3cnc(N)s3)nc(N3CCOCC3)n2)cc1
[1]
  IC50: 10 nM
[2]
  Activity: Non-Toxic
[3]
  inhibition: -1%
[4]
  Cmax: 12.6 µM
[5]
  Activity: Toxic
[6]
  remaining at 2 h, 10 µM: 105%
[7]
  inhibition: 89%
[8]
  concentration at 120 h: 10 ng/g
[9]
  Activity: Non-Toxic
PC-3
  EC50: 480 nM
[10]
  IC50: > 10000 nM
[11]
  inhibition: -3%
Cytochrome P450 3A4
  IC50: > 10000 nM
[12]
  Activity: Non-Toxic
[13]
  inhibition: -1%
[14]
  Activity: Non-Toxic
[15]
  Activity: Non-Toxic
[16]
  Activity: Non-Toxic
[17]
  inhibition: -1%
[18]
  inhibition: -3%
